Structures are written as SMILES. Values after ≈ are worked out from the molar mass of the structure shown. Where only a bound is given, the exact number is not on record here.

One test has as its system Plasmodium falciparum. As to the kind of experiment: Antimalarial activity against chloroquine-sensitive Plasmodium falciparum 3D7 after 72 hrs by MSF assay. Particulars: 3D7, 72 h. The test is classed as functional, organism-based. The method in brief: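 Parasites in 1% cell suspension at 0.8–1% initial parasitaemia, exposed to compounds in duplicate wells for 72 h at 37 °C under 5% CO2 in air. SYBR Green-I then added for 1 h at 37 °C; fluorescence read at excitation 485 ± 20 nm, emission 530 ± 20 nm. Signal expressed as percent of untreated controls; IC50 by logit regression. Chloroquine standard.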
With `C=C(c1ccc(C)cc1)C1COC(c2cc(C)c3oc(=O)c(C(=O)OC)cc3c2)OO1` (centres undefined), the half-inhibitory concentration (IC50) came out at 0.361 µg/mL (≈ 0.853 µM).

Compound `C=C(c1ccc(C)cc1)C1COC(c2cc(C)c3oc(=O)c(C(=O)OCC)cc3c2)OO1` (centres undefined) registered an IC50 of 0.262 µg/mL (≈ 0.601 µM).

Compound `C=C(c1ccc(C)cc1)C1COC(c2cc(C(C)CC)c3oc(=O)c(C(=O)OC)cc3c2)OO1` (centres undefined) displayed an IC50 of 0.132 µg/mL (≈ 0.284 µM).

`C=C(c1ccc(C)cc1)C1COC(c2cc(C(C)CC)c3oc(=O)c(C(=O)OCC)cc3c2)OO1` (centres undefined) yielded a half-maximal inhibitory concentration (IC50) of 0.0393 µg/mL (≈ 0.0821 µM).

In turn, `C=C(c1ccc(Br)cc1)C1COC(c2cc(C)c3oc(=O)c(C(=O)OC)cc3c2)OO1` (centres undefined) yielded a 50% inhibitory concentration (IC50) of 0.306 µg/mL (≈ 0.628 µM).

As to `C=C(c1ccc(Br)cc1)C1COC(c2cc(C)c3oc(=O)c(C(=O)OCC)cc3c2)OO1` (centres undefined), it took 0.246 µg/mL (≈ 0.49 µM) to reach half-maximal inhibition (IC50).

In the case of `C=C(c1ccc(Br)cc1)C1COC(c2cc(C(C)CC)c3oc(=O)c(C(=O)OC)cc3c2)OO1` (centres undefined), the 50% inhibitory concentration (IC50) turned out to be 0.076 µg/mL (≈ 0.144 µM).

`C=C(c1ccc(Br)cc1)C1COC(c2cc(C(C)CC)c3oc(=O)c(C(=O)OCC)cc3c2)OO1` (centres undefined) registered a 50% inhibitory concentration (IC50) of 0.11 µg/mL (≈ 0.203 µM).

Regarding `C=C(c1ccc(F)cc1)C1COC(c2cc(C)c3oc(=O)c(C(=O)OC)cc3c2)OO1` (centres undefined), the half-maximal inhibitory concentration (IC50) was more than 0.5 µg/mL.

`C=C(c1ccc(F)cc1)C1COC(c2cc(C)c3oc(=O)c(C(=O)OCC)cc3c2)OO1` (centres undefined) had a 50% inhibitory concentration (IC50) of more than 0.5 µg/mL.

As to `C=C(c1ccc(F)cc1)C1COC(c2cc(C(C)CC)c3oc(=O)c(C(=O)OC)cc3c2)OO1` (centres undefined), the IC50 came to 0.203 µg/mL (≈ 0.433 µM).

As for `C=C(c1ccc(F)cc1)C1COC(c2cc(C(C)CC)c3oc(=O)c(C(=O)OCC)cc3c2)OO1` (centres undefined), the midpoint of inhibition, the IC50, lay at 0.117 µg/mL (≈ 0.242 µM).

Regarding `CO[C@H]1O[C@@H]2O[C@@]3(C)CC[C@H]4[C@H](C)CC[C@@H]([C@H]1C)[C@@]24OO3` [ARTEMETHER], the IC50 was 0.0004 µg/mL (≈ 0.00134 µM).

The subject of a further test is Plasmodium yoelii nigeriensis. As to the kind of experiment: Antimalarial activity against multi drug-resistant Plasmodium yoelii nigeriensis infected in Swiss mouse assessed as suppression in parasitemia at 96 mg/kg, po on day 4.
Conditions: not given
It is filed as functional. The method in brief: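 Peters's 4-day suppressive test in Swiss mice infected with P. yoelii nigeriensis. Compound given orally at 96 mg/kg/day for 4 days; parasitaemia suppression scored on day 4.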
Regarding `C=C(c1ccc(C)cc1)C1COC(c2cc(C)c3oc(=O)c(C(=O)OCC)cc3c2)OO1` (centres undefined), the Activity was determined as 41.14%.
